pIC50, pKd: −log10 of the molar value. “Also recorded” adds a separate entry of the source.
Key:
L02 [1] = format: cell-based, human
[2] = tested on: liver of adult and infant mice; assay: DNA damage in liver of adult and infant mice; format: in vivo; settings: AAI 20 mg/kg, 24 h
Outline: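 Adult mice and 14-day-old infant mice were injected with PBS (negative control), diethylnitrosamine (positive control) or AAI 20 mg/kg, and killed after 24 h. Liver protein was extracted in lysis buffer and quantified by BCA. Proteins were separated by SDS-PAGE, transferred to nitrocellulose and imaged on an infrared scanner for DNA-damage markers.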

C57BL/6 adult mice [3] = assay: AAI-induced renal fibrosis model in adult mice; format: in vivo
Outline: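 Renal fibrosis model in 8-week-old male C57BL/6 mice. A single AAI injection (10 mg/kg i.p.) was given; controls received NaHCO₃. SFII (30 or 60 mg/kg) was gavaged 12 h before AAI and then daily for 3 days; AAI-only mice received olive oil by the same schedule. Animals were killed 14 days after AAI, with body weight monitored.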

HK-2 [4] = assay: Cell proliferation assay; format: cell-based, human
Outline: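 HK-2 cells were kept in DMEM/F12 with 10% FBS and 1% antibiotic-antimycotic at 37 °C, 5% CO₂. They were seeded in 96-well plates overnight, then treated with AAI (in 1% NaHCO₃) and SFII (in DMSO) for 48 h. Medium was replaced with CCK-8 reagent for 2 h at 37 °C, and absorbance was read at 450 nm.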

HK-2 [5] = format: cell-based, human
C57BL/6 adult mice [6] = assay: AAI-induced acute renal injury model in adult mice; format: in vivo
Outline: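 Male C57BL/6 mice aged 8 weeks received AAI 5 mg/kg i.p. for three consecutive days, with NaHCO₃ as the vehicle control. SFII 30 or 60 mg/kg was given by oral gavage 12 h before AAI and at each injection. Mice were killed 3 days after the first AAI dose. Blood creatinine was measured. Kidney sections were stained with Sirius red (37 °C, 30 min), and the stained fibrotic area was calculated.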

L02 [7] = assay: Cell proliferation assay; format: cell-based, human
Outline: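 CCK-8 proliferation in L02 cells (DMEM, 10% FBS, 37 °C, 5% CO₂). Cells were plated overnight in 96-well plates, then given AAI (dissolved in 1% NaHCO₃) and/or SFII (dissolved in DMSO). At 0, 24 and 48 h, medium was swapped for CCK-8 reagent, incubated 2 h at 37 °C, and absorbance was read at 450 nm.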

NQO1 [8] = target: T1, NQO1 (Homo sapiens, UniProt P15559); assay: NQO1 activity assay in L02 cells; format: cell-based; settings: 8 h
Outline: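 An NQO1-knockdown L02 line was made by infecting cells at 50% density with concentrated shNQO1 or shNC lentivirus plus polybrene for 10 h, then selecting with puromycin (2 μg/mL) for 48 h. Knockdown was verified by qRT-PCR and Western blot. NQO1 activity was measured with a commercial kit, reading absorbance at 440 nm.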

NQO1 [9] = target: T1, NQO1; assay: NQO1 enzyme activity test; format: biochemical
NQO1 [10] = target: NQO1 (Mus musculus, UniProt Q64669); assay: NQO1 activity in kidney and liver tissues of mice; format: in vivo; settings: adult mice, SFII 30, 60 mg/kg orally, 2.5 h
Outline: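 NQO1 activity in mouse kidney and liver samples was measured with a commercial NQO1 activity assay kit. Sample and reaction buffer were mixed in 96-well plates, and absorbance was read at 440 nm.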

L02 [11] = assay: qRT-PCR of apoptotic-related genes in L02; format: cell-based, human; settings: AAI (20 or 50 μM) with SFII, 24 h
NQO1 [12] = target: T1, NQO1; assay: Comprehensive 2D NQO1 biochromatography retention; format: binding; settings: 2D NQO1 column/C18 column/TOFMS
Blood coagulation assay = format: in vivo; settings: C57BL/6 adult mice, 6 mg/kg orally, 24 h
Outline: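 Adult C57BL/6 mice (4 per group) received test compound orally at 6 mg/kg and were killed 24 h later. Blood was analysed for activated partial thromboplastin time, prothrombin time and thrombin time.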

NQO1 [13] = target: T1, NQO1; assay: NQO1 activity assay in HK-2 cells; format: cell-based; settings: HK-2, 5 μM, 8 h, vs control group
Outline: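 HK-2 cells (DMEM/F12, 10% FBS, 37 °C, 5% CO₂) were treated with test compound at 5 μM for 8 h before protein extraction. NQO1 activity was measured with a commercial NQO1 activity kit, reading absorbance at 440 nm on a microplate reader.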

HK-2 [14] = assay: Flow cytometry analysis of apoptosis in HK-2; format: cell-based, human; settings: AAI with SFII (10 or 20 μM), 24 h
infant mice [15] = assay: AAI-induced liver cancer model in infant mice; format: in vivo
infant mice [16] = assay: Infant mice acute injury model; format: in vivo
Outline: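 Male infant mice on postnatal day 14 were injected with NaHCO₃ or AAI. SFII 10 mg/kg was given 12 h before AAI; control groups were pretreated with olive oil 12 h before injection. Mice were killed 24 h after AAI. Liver and kidney were analysed by Western blot. For TUNEL, sections were quenched with 0.3% H₂O₂ (30 min, room temperature), incubated with TUNEL mix for 2 h at 37 °C in the dark, then streptavidin-HRP for 30 min at 37 °C. Apoptotic cell percentage was calculated.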

HK-2 [17] = assay: qRT-PCR of apoptosis-related genes in HK-2; format: cell-based, human; settings: AAI with SFII, 24 h
Outline: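 HK-2 cells (DMEM/F12, 10% FBS, 1% antibiotic-antimycotic, 37 °C, 5% CO₂) were treated with AAI, SFII, or both for 24 h. Expression of apoptosis-related genes was then measured by qRT-PCR.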

L02 [18] = assay: ALT and AST in culture medium of L02; format: cell-based, human; settings: AAI (20 or 50 μM) with SFII (5 or 10 μM), 24 h, vs AAI alone
Outline: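 L02 cells were grown in DMEM with 10% FBS and 1% antibiotic-antimycotic at 37 °C, 5% CO₂. Cells were exposed to AAI (20 or 50 μM) with or without SFII (5 or 10 μM) for 24 h. Culture medium was then collected, and ALT and AST were measured with clinical aminotransferase test kits.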

NQO1 [19] = target: T1, NQO1; assay: Surface plasmon resonance; format: binding
L02 [20] = assay: Flow cytometry analysis of apoptosis in L02; format: cell-based, human
Outline: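 L02 cells were plated in 6-well plates overnight, then treated with AAI (20 or 50 μM) with or without SFII (5 or 10 μM) for 24 h. Cells were trypsinised, spun at 1000 rpm for 3 min, washed in PBS, and stained with Annexin V-FITC or -APC plus PI for 20 min at room temperature in the dark. Flow cytometry counted Annexin V⁺/PI⁺ and Annexin V⁺/PI⁻ cells as apoptotic.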

[21] = adult mice renal fibrosis model

T1 sequence (P15559 whole entry): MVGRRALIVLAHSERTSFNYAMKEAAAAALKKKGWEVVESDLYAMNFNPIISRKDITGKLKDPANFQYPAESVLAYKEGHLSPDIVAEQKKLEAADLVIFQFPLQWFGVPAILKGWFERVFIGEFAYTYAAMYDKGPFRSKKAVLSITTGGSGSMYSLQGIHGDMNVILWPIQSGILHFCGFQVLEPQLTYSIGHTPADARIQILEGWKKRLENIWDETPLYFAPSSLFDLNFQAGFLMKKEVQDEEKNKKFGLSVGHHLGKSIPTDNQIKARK
Chain of NQO1 (Mus musculus, UniProt Q64669) (Q64669 2-274 limits assumed): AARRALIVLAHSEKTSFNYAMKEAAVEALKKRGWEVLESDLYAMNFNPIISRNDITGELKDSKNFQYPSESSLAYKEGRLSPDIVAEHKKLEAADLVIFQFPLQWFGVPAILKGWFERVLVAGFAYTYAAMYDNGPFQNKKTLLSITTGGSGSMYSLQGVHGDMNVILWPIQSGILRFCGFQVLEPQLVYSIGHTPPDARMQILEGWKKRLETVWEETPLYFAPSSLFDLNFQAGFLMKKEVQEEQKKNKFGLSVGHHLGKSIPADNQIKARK

For `COc1cccc2c1cc([N+](=O)[O-])c1c(C(=O)O)cc3c(c12)OCO3` [AAI, Aristolochic acid I, reference compound], the “γ-H2AX expression (DNA damage) in L02” value (L02 [1]; AAI 20 μM) was “considerable increase”, the “DNA damage in the liver of adult mice” value [2] was “scarcely caused DNA damage” and the “γ-H2AX in the liver of infant mice” value ([2]; age 14 days) was “upregulation of γ-H2AX”. For the same compound, the “body weight, AAI” value (C57BL/6 adult mice [3]; [21]) was “intensive weight loss”, the “AAI-induced proliferation inhibition in HK-2” value (HK-2 [4]; different doses of AAI, compared with L02) was “better tolerance” and the “expression of γ-H2AX in HK-2” value (HK-2 [5]; AAI dose gradient, particularly at 100 μM) was “increase”. For the same compound, the “elevation of blood CRE, fold change” value (C57BL/6 adult mice [6]; adult mice, AAI 5 mg/kg i.p. for 3 days, AAI alone) was “over 1.5” and the “anti-proliferative effect in L02” value (L02 [7]; AAI 0, 5, 10, 20, 50, or 100 μM, 48 h) was “gradually intensified”.
In the case of `COc1cccc(O)c1-c1cc(=O)c2c(O)c(OC)c(OC)c(OC)c2o1` [SFII, skullcapflavone II], the “expression of P53, cleaved caspase-3, cleaved-PARP-1 and γ-H2AX in L02” value (L02 [1]; AAI (20 or 50 μM) with SFII, 24 h) was “efficaciously decrease”, the “inhibitory capability to NQO1 activity in L02” value (NQO1 [8]; L02, 5 μM) was “significantly higher than oroxylin A” and the “NQO1 activity of shNQO1-L02” value (NQO1 [8]; NQO1 knockdown L02, SFII 5 μM) was “further reduced”. For the same compound, the pIC50 (NQO1 [9]) was 5.54, the “NQO1 enzyme activity in kidney and liver in vivo” value (NQO1 [10]) was “good inhibitory effect” and the “renal histology (H&E and Sirius red staining)” value (C57BL/6 adult mice [3]; SFII 30 or 60 mg/kg gavage + single AAI 10 mg/kg i.p., day 14) was “effectively relieved renal tubular atrophy and interstitial fibrosis”. For the same compound, the “body weight, mice pretreated with SFII” value (C57BL/6 adult mice [3]; [21]) was “no significant change”, the “mRNA levels of BAX, NOXA, PUMA, and BAK in L02” value (L02 [11]) was “significantly downregulate” and the “retention on NQO1 biochromatography” value (NQO1 [12]) was “retention behaviors”. For the same compound, the “AAI-induced inhibition of cell proliferation in HK-2” value (HK-2 [4]; AAI 100 μM with SFII, 48 h) was “partially alleviated”, the “expression of γ-H2AX and downstream pro-apoptotic signaling in HK-2” value (HK-2 [5]; AAI with SFII, 24 h) was “significantly decrease” and the “activated partial thromboplastin time (APTT)” value (Blood coagulation assay; 6 mg/kg) was “not significantly altered; also recorded: barely prolonged”. For the same compound, the “prothrombin time (PT)” value (Blood coagulation assay; 6 mg/kg) was “not significantly altered; also recorded: barely prolonged”, the “thrombin time (TT)” value (Blood coagulation assay; 6 mg/kg) was “not significantly altered; also recorded: barely prolonged” and the “inhibition of NQO1 activity in HK-2” value (NQO1 [13]) was “more efficient NQO1 inhibitory effect”. The “percentage of apoptotic cells in HK-2” value (HK-2 [14]) was “reduced the percentage of apoptotic cells in HK-2 in a dose-dependent manner”, the “expressions of γ-H2AX, P53, cleaved-caspase-3, and cleaved-PARP-1 protein in kidney” value (C57BL/6 adult mice [6]; SFII 30 or 60 mg/kg oral + AAI 5 mg/kg) was “downregulated” and the “blood CRE” value (C57BL/6 adult mice [6]; SFII 30 or 60 mg/kg oral + AAI 5 mg/kg, 3 days, vs AAI alone) was “significantly declined”. For the same compound, the “fibrosis area of kidney (Sirius red staining)” value (C57BL/6 adult mice [6]; SFII 30 or 60 mg/kg oral + AAI 5 mg/kg, vs AAI alone, dose-dependent) was “significantly limited”, the “inhibitory effect of AAI on cell proliferation in L02” value (L02 [7]; AAI 20 μM + SFII 5 or 10 μM, 48 h, vs AAI alone) was “significantly relieved” and the “cell proliferation of L02, SFII alone” value (L02 [7]; SFII alone) was “barely affected”. For the same compound, the “number of tumors per liver” value (infant mice [15]; SFII 10, 30 or 60 mg/kg gavage 12 h before AAI 20 mg/kg, 16 weeks, dose-independently) was “significant decrease”, the kidney fibrosis (infant mice [15]; SFII pretreated, 16 weeks after AAI administration) was “notably relieved” and the “expression of DNA damage and apoptosis-related proteins in liver and kidney” value (infant mice [16]; SFII 10 mg/kg 12 h before AAI 20 mg/kg, 24 h) was “significantly decreased”. The “cell apoptosis and interstitial fibrosis in kidney” value (infant mice [16]; SFII 10 mg/kg pre-treated + AAI 20 mg/kg) was “reduced cell apoptosis as well as interstitial fibrosis”, the “proportion of apoptotic cells in the liver” value (infant mice [16]; SFII 10 mg/kg pre-treated, vs AAI alone) was “decreased” and the “expression of apoptosis-related genes BAX, NOXA, PUMA, and BAK in HK-2” value (HK-2 [17]) was “downregulated”. The “ALT level in culture supernatant of L02” value (L02 [18]) was “decreased”, the “AST level in culture supernatant of L02” value (L02 [18]) was “decreased” and the pKd (NQO1 [19]) was 5.38. The “percentage of apoptotic cells in L02” value (L02 [20]; AAI (20 μM, 50 μM) with SFII (5 or 10 μM), 24 h, vs AAI alone) was “significantly decreased” and the “apoptosis of L02, SFII alone” value (L02 [20]; SFII treatment alone) was “did not affect”.
For `C[C@@H]1C[C@H]2[C@@H]3CCC4=CC(=O)C=C[C@]4(C)[C@@]3(F)[C@@H](O)C[C@]2(C)[C@@]1(O)C(=O)CO` [dexamethasone, reference compound], the “retention on NQO1 biochromatography” value (NQO1 [12]) was “no retention”.
With `O=c1oc2ccccc2c(O)c1Cc1c(O)c2ccccc2oc1=O` [dicoumarol, reference compound] the “activated partial thromboplastin time (APTT)” value (Blood coagulation assay) was “significantly elevate”, the “prothrombin time (PT)” value (Blood coagulation assay) was “significantly elevate” and the “thrombin time (TT)” value (Blood coagulation assay) was “significantly elevate”.
For `COc1c(O)cc2oc(-c3ccccc3)cc(=O)c2c1O` [oroxylin A], the pIC50 (NQO1 [9]) was 6.03, the “retention on NQO1 biochromatography” value (NQO1 [12]) was “retention behaviors” and the “activated partial thromboplastin time (APTT)” value (Blood coagulation assay) was “not significantly altered”. The “prothrombin time (PT)” value (Blood coagulation assay) was “not significantly altered”, the “thrombin time (TT)” value (Blood coagulation assay) was “not significantly altered” and the “inhibition of NQO1 activity in HK-2” value (NQO1 [13]) was “did not notably inhibit”. For the same compound, the pKd (NQO1 [19]) was 6.06.
With `COc1cc(O)c2c(=O)cc(-c3ccccc3)oc2c1` [tectochrysin] the “retention on NQO1 biochromatography” value (NQO1 [12]) was “retention behaviors”.
In the case of `COc1c(O)cc(O)c2c(=O)cc(-c3ccccc3)oc12` [wogonin], the pIC50 (NQO1 [9]) was 4.99 and the “retention on NQO1 biochromatography” value (NQO1 [12]) was “retention behaviors”.

Source: publication PMC9876410 (Acta Pharmacologica Sinica, 2023)
